Experimental data from different studies.
Target: Serine/threonine-protein kinase Sgk1 (SGK1, Homo sapiens, UniProt O00141)
Sequence (O00141 1-431, as in one of the studies): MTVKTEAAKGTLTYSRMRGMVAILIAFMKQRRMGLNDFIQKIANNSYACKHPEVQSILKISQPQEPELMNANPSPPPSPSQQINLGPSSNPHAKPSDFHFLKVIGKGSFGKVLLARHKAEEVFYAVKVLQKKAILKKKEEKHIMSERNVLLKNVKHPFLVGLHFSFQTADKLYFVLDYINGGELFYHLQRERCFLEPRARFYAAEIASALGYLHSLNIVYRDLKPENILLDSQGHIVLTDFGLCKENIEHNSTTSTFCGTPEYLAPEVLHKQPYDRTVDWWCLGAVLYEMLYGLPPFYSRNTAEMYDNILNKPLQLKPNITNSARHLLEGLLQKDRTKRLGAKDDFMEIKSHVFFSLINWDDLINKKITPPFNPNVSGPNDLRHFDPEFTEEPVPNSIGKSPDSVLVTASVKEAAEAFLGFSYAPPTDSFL

COc1ncccc1-c1cnn2ccc(N3CCN(C(=O)OC(C)C)CC3)nc12 — remaining binding (binding; competition with immobilised ligand; 1 µM): 100%
Cn1cc(-c2cc(F)cc(N3CCn4c(cc5c4CCCC5)C3=O)c2CO)cc(Nc2ccc(N3CCN(C4COC4)CC3)cn2)c1=O — inhibition (enzyme activity; inhibitor; 0.1 µM): 13%
Cn1cncc1[C@@](O)(COc1ccc(C#N)cc1-c1ccc(OC(F)(F)F)cc1)c1ccc(C#N)cc1 — remaining binding (cell-free assay; competition with immobilised ligand; 1 µM): 100%
Cn1cc(-c2cccc(N3CCc4c(sc5c4CC(C)(C)C5)C3=O)c2CO)cc(Nc2ccncn2)c1=O — inhibition (enzyme activity; inhibitor; 1 µM): -11%
N#CC1(c2ccccn2)CCN(Cc2cc(C(=O)O)c(=O)n3ccccc23)CC1 — remaining binding (cell-free assay; competition with immobilised ligand; 1 µM): 87%
O=c1[nH]c2ccccc2n1C1CCN(Cc2ccc(-c3[nH]c4cc5ncnc5cc4nc3-c3ccccc3)cc2)CC1 — remaining signal (cell-free assay; 0.5 µM): 102%
Nc1ncc(-c2nc(N3CCOCC3)nc(N3CCOCC3)n2)c(C(F)F)n1 — remaining binding (binding; competition with immobilised ligand; 10 µM): 77%
CC(C)(C)c1cc(C=C(C#N)C#N)cc(Br)c1O — remaining activity (enzyme activity; inhibitor; 0.5 µM): 95.3%
C#Cc1n[nH]c2c(-c3cn(C(C)c4ccccn4)c(=O)[nH]c3=O)cc(F)cc12 (stereo not drawn) — inhibition (enzyme activity; inhibitor; 1 µM): 0%
